Data taken from ChEMBL document CHEMBL3217694, “Diaryl- and triaryl-pyrrole derivatives: inhibitors of the MDM2-p53 and MDMX-p53 protein-protein interactions†Electronic supplementary information (ESI) available: Experimental details for compound synthesis, analytical data for all compounds and intermediates. Details for the biological …” (Medchemcomm, 2013).
The source made the active and inactive calls. The rule behind the calls is not given here.

Assays:
[1] = biological target: E3 ubiquitin-protein ligase Mdm2 (Homo sapiens, UniProt Q00987); test: Inhibition of MDM2-p53 interaction (unknown origin) by ELISA
Method in brief: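 MDM2–p53 ELISA protein–protein binding assay; IC50 values were determined in follow-up concentration–response testing.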

[2] = biological target: T1, E3 ubiquitin-protein ligase Mdm2/Cellular tumor antigen p53/Protein Mdm4 (Homo sapiens) (UniProt P04637+Q00987+O15151); test: Inhibition of MDM2/MDMX-p53 interaction in human A2780 cells expressing wild-type p53 assessed as induction of p21 protein expression at 0.2 to 5 uM after 4 hrs by western blot analysis; format: cell-based
Method in brief: (§1)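 Cell lines with defined MDM2 and p53 status were exposed to increasing compound concentrations for 4 h. p53 pathway activation (p53 and the p53-dependent proteins) was then detected by Western blotting of cell extracts.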

[3] = biological target: T1, E3 ubiquitin-protein ligase Mdm2/Cellular tumor antigen p53/Protein Mdm4 (Homo sapiens); test: Inhibition of MDM2/MDMX-p53 interaction in human SJSA-1 cells expressing amplified MDM2 and wild-type p53 assessed as induction of MDM2 protein expression at 5 uM after 4 hrs by western blot analysis; format: cell-based; method in brief: as §1
[4] = biological target: T1, E3 ubiquitin-protein ligase Mdm2/Cellular tumor antigen p53/Protein Mdm4 (Homo sapiens); test: Inhibition of MDM2/MDMX-p53 interaction in human A2780 cells expressing wild-type p53 assessed as induction of p53 protein expression at 0.2 to 5 uM after 4 hrs by western blot analysis; format: cell-based; method in brief: as §1
[5] = biological target: T1, E3 ubiquitin-protein ligase Mdm2/Cellular tumor antigen p53/Protein Mdm4 (Homo sapiens); test: Inhibition of MDM2/MDMX-p53 interaction in human SJSA-1 cells expressing amplified MDM2 and wild-type p53 assessed as induction of p53 protein expression at 5 uM after 4 hrs by western blot analysis; format: cell-based; method in brief: as §1
[6] = biological target: T1, E3 ubiquitin-protein ligase Mdm2/Cellular tumor antigen p53/Protein Mdm4 (Homo sapiens); test: Inhibition of MDM2/MDMX-p53 interaction in human SJSA-1 cells expressing amplified MDM2 and wild-type p53 assessed as induction of p21 protein expression at 5 uM after 4 hrs by western blot analysis; format: cell-based; method in brief: as §1
[7] = biological target: T1, E3 ubiquitin-protein ligase Mdm2/Cellular tumor antigen p53/Protein Mdm4 (Homo sapiens); test: Inhibition of MDM2/MDMX-p53 interaction in human A2780 cells expressing wild-type p53 assessed as induction of MDM2 protein expression at 0.2 to 5 uM after 4 hrs by western blot analysis; format: cell-based; method in brief: as §1
[8] = biological target: T1, E3 ubiquitin-protein ligase Mdm2/Cellular tumor antigen p53/Protein Mdm4 (Homo sapiens); test: Inhibition of MDM2/MDMX-p53 interaction in human A2780 CP70 cells expressing p53 mutant gene assessed as induction of p21 protein expression at 0.2 to 5 uM after 4 hrs by western blot analysis; format: cell-based; method in brief: as §1
[9] = biological target: T1, E3 ubiquitin-protein ligase Mdm2/Cellular tumor antigen p53/Protein Mdm4 (Homo sapiens); test: Inhibition of MDM2/MDMX-p53 interaction in human A2780 CP70 cells expressing p53 mutant gene assessed as induction of MDM2 protein expression at 0.2 to 5 uM after 4 hrs by western blot analysis; format: cell-based; method in brief: as §1
[10] = biological target: T1, E3 ubiquitin-protein ligase Mdm2/Cellular tumor antigen p53/Protein Mdm4 (Homo sapiens); test: Inhibition of MDM2/MDMX-p53 interaction in human A2780 CP70 cells expressing p53 mutant gene assessed as induction of p53 protein expression at 0.2 to 5 uM after 4 hrs by western blot analysis; format: cell-based; method in brief: as §1

T1 sequence (O15151 whole entry, looked up): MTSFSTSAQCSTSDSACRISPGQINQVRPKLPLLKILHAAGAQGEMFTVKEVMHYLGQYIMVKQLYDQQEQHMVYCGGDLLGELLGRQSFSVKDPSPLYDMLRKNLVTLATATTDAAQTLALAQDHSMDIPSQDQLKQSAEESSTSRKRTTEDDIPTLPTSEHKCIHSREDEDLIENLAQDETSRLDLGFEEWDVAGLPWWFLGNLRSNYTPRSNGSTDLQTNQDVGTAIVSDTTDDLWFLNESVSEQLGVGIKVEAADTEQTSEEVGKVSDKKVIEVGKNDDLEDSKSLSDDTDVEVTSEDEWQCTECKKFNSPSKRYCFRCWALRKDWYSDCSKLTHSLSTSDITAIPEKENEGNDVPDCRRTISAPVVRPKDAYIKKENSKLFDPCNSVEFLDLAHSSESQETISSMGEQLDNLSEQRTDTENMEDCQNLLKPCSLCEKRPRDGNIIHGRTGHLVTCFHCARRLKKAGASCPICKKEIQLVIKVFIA
T1 sequence (P04637 whole entry, looked up): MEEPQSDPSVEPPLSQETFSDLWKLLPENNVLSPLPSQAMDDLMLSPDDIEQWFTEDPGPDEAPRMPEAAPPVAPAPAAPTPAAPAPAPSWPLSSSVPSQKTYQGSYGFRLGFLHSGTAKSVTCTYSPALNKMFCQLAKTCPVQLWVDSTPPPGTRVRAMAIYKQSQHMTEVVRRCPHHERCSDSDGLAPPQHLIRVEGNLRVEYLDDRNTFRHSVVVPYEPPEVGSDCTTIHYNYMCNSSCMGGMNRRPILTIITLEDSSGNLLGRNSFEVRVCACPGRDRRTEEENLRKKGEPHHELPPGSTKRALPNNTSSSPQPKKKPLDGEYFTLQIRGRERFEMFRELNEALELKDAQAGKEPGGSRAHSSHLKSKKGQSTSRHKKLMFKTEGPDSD
T1 sequence (Q00987 whole entry, looked up): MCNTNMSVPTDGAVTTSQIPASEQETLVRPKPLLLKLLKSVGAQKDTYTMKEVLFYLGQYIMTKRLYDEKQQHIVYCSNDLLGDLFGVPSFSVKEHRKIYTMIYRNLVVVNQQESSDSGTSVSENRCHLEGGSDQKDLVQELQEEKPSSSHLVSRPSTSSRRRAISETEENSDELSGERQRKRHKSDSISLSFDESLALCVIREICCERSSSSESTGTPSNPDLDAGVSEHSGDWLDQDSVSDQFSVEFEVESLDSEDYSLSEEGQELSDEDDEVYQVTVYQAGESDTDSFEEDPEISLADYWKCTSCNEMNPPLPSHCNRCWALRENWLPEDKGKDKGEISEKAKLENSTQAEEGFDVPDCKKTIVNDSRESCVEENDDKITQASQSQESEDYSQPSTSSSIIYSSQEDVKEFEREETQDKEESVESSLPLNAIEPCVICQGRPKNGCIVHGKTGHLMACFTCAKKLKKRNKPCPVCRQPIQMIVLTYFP

Row | SMILES | inhibition [1] | also measured
1 | CN1C(=O)C(=Cc2cc(-c3ccccc3)n(-c3ccc(Cl)cc3)c2-c2ccccc2)C(=O)N(C)C1=S | – | IC50 [1]: ND(Insoluble)
2 | O=C1NC(=O)C(=Cc2cc(-c3ccccc3)n(-c3ccc(Br)cc3)c2-c2ccccc2)C(=O)N1 | Dose-dependent effect | –
3 | COC(=O)C(=Cc1cc(-c2ccccc2)n(-c2ccc(Cl)cc2)c1-c1ccccc1)C(=O)OC | Dose-dependent effect | –
4 | O=C(O)/C=C/c1cc(-c2ccccc2)n(-c2ccc(Cl)cc2)c1-c1ccccc1 | Dose-dependent effect | –
5 | O=C1NC(=S)NC(=O)C1=Cc1cc(C2CC2)n(-c2ccc(Cl)cc2)c1-c1ccccc1 | Dose-dependent effect | –
6 | O=C1NC(=S)N(c2ccccc2)C(=O)/C1=C/c1cc(-c2ccccc2)n(-c2ccc(Cl)cc2)c1-c1ccccc1 | Dose-dependent effect | inhibition [2]: Active; inhibition [3]: Active; inhibition [4]: inactive; inhibition [5]: Active; inhibition [6]: Active; inhibition [7]: Active; inhibition [8]: inactive; inhibition [9]: inactive; inhibition [10]: inactive
7 | N#Cc1ccc(-n2c(-c3ccccc3)cc(C=C3C(=O)NC(=S)NC3=O)c2-c2ccccc2)cc1 | Dose-dependent effect | –
8 | Cc1cc(/C=C2\C(=O)NC(=S)N(c3ccccc3)C2=O)c(C)n1-c1ccc(Cl)cc1 | Dose-dependent effect | –
9 | Cc1ccc(-n2c(C)cc(C=C3C(=O)NC(=S)NC3=O)c2C)cc1 | Dose-dependent effect | –
10 | CC(C)(C)c1ccc(-n2c(-c3ccccc3)cc(C=C3C(=O)NC(=O)NC3=O)c2-c2ccccc2)cc1 | Dose-dependent effect | –
11 | CC(C)(C)c1cc(C=C2C(=O)NC(=S)NC2=O)c(-c2ccccc2)n1-c1ccc(Cl)cc1 | Dose-dependent effect | –
12 | CC1(C)OC(=O)C(=Cc2cc(-c3ccccc3)n(-c3ccc(Br)cc3)c2-c2ccccc2)C(=O)O1 | Dose-dependent effect | –
13 | CCOC(=O)c1ccc(-n2c(-c3ccccc3)cc(C=C3C(=O)NC(=S)NC3=O)c2-c2ccccc2)cc1 | Dose-dependent effect | –
14 | O=C(NCCO)C(=Cc1cc(-c2ccccc2)n(-c2ccc(Cl)cc2)c1-c1ccccc1)C(=O)NCCO | Dose-dependent effect | –
15 | O=C1NC(=S)N(c2cccc(Cl)c2)C(=O)/C1=C/c1cc(-c2ccccc2)n(-c2ccc(Cl)cc2)c1-c1ccccc1 | Dose-dependent effect | –
16 | O=C1NC(=O)C(=Cc2cc(-c3ccccc3)n(-c3ccc(Cl)cc3)c2-c2ccccc2)C(=O)N1 | Dose-dependent effect | –
17 | O=C1NC(=S)NC(=O)C1=Cc1cc(-c2ccccc2)n(-c2ccc(Br)cc2)c1C1CC1 | Dose-dependent effect | –
18 | CC(C)(C)c1cc(C=C2C(=O)NC(=S)NC2=O)c(-c2ccccc2)n1-c1ccc(Br)cc1 | Dose-dependent effect | –
19 | N#Cc1ccc(-n2c(-c3ccccc3)cc(C=C3C(=O)NC(=O)NC3=O)c2-c2ccccc2)cc1 | Dose-dependent effect | –

Row | SMILES | inhibition [1] | also measured
20 | O=C1NC(=S)NC(=O)C1=Cc1cc(-c2ccccc2)n(-c2ccc([N+](=O)[O-])cc2)c1-c1ccccc1 | Dose-dependent effect | –
21 | CC1(C)OC(=O)C(Cc2cc(-c3ccccc3)n(-c3ccc(Br)cc3)c2-c2ccccc2)C(=O)O1 | Dose-dependent effect | –
22 | NC(=O)C(=Cc1cc(-c2ccccc2)n(-c2ccc(Cl)cc2)c1-c1ccccc1)C(N)=O | Dose-dependent effect | –
23 | O=C1NC(=S)NC(=O)C1=Cc1cc(-c2ccccc2)n(-c2ccc(Cl)cc2)c1C1CC1 | Dose-dependent effect | –
24 | Cc1ccc(-n2c(C)cc(/C=C3\C(=O)NC(=S)N(c4ccccc4)C3=O)c2C)cc1 | Dose-dependent effect | –
25 | CCN1C(=O)C(=Cc2cc(-c3ccccc3)n(-c3ccc(Cl)cc3)c2-c2ccccc2)C(=O)N(CC)C1=S | Dose-dependent effect | –
26 | CNC(=O)C(=Cc1cc(-c2ccccc2)n(-c2ccc(Cl)cc2)c1-c1ccccc1)C(=O)NC | Dose-dependent effect | –
27 | O=C1NC(=S)NC(=O)C1=Cc1cc(C2CC2)n(-c2ccc(Br)cc2)c1-c1ccccc1 | Dose-dependent effect | –
28 | O=C1NC(=S)NC(=O)C1=Cc1cc(-c2ccccc2)n(-c2ccc(Cl)cc2)c1-c1ccccc1 | Dose-dependent effect | inhibition [2]: Active; inhibition [3]: Active; inhibition [4]: inactive; inhibition [5]: Active; inhibition [6]: Active; inhibition [7]: Active; inhibition [8]: inactive; inhibition [9]: inactive; inhibition [10]: inactive
29 | COc1ccc(-n2c(-c3ccccc3)cc(C=C3C(=O)NC(=O)NC3=O)c2-c2ccccc2)cc1 | Dose-dependent effect | –
30 | OCC(=Cc1cc(-c2ccccc2)n(-c2ccc(Cl)cc2)c1-c1ccccc1)CO | Dose-dependent effect | –
31 | Cc1cc(C=C2C(=O)NC(=S)NC2=O)c(C)n1-c1sc2c(c1C#N)CCCC2 | – | inhibition [2]: inactive; inhibition [3]: Active; inhibition [4]: inactive; inhibition [5]: Active; inhibition [6]: Active; inhibition [7]: inactive; inhibition [8]: inactive; inhibition [9]: inactive; inhibition [10]: inactive
32 | Cc1cc(C=C2C(=O)NC(=S)NC2=O)c(C)n1-c1ccc(Cl)cc1 | Dose-dependent effect | –
33 | O=C1NC(=O)C(=Cc2cc(-c3ccccc3)n(-c3ccc([N+](=O)[O-])cc3)c2-c2ccccc2)C(=O)N1 | Dose-dependent effect | –
34 | CCN1C(=O)C(=Cc2cc(-c3ccccc3)n(-c3ccc(Br)cc3)c2-c2ccccc2)C(=O)N(CC)C1=S | Dose-dependent effect | –
35 | Cc1ccc(N2C(=O)/C(=C\c3cc(-c4ccccc4)n(-c4ccc(Cl)cc4)c3-c3ccccc3)C(=O)N(c3ccccc3)C2=S)cc1C | Dose-dependent effect | –
36 | CCN1C(=O)C(=Cc2cc(-c3ccccc3)n(-c3ccc(Br)cc3)c2-c2ccccc2)C(=O)N(CC)C1=O | Dose-dependent effect | –
37 | Cc1cc(C=C2C(=O)N(c3ccccc3)C(=S)N(c3ccccc3)C2=O)c(C)n1-c1ccc(Br)cc1 | Dose-dependent effect | –
